Measurements published in ChEMBL document CHEMBL3862029, “Discovery of 8-Membered Ring Sulfonamides as Inhibitors of Oncogenic Mutant Isocitrate Dehydrogenase 1” (ACS Med Chem Lett, 2016).
Converted amounts (≈) assume the structure as drawn. The source made the active and inactive calls. The calls are words filed in the database; no cut-off is given here.

What was measured:
[1] = tested on: Isocitrate dehydrogenase [NADP] cytoplasmic (Homo sapiens), O75874 [R132H]; test: Inhibition of human C-terminal His8-tagged IDH1-R132H mutant expressed in Escherichia coli Rosetta cells assessed as change in melting temperature at 5 uM measured over 20 mins using SYPRO orange dye by DSF analysis
Isocitrate dehydrogenase [NADP] cytoplasmic (Homo sapiens), O75874 [R132H], sequence (O75874 whole entry R132H, the tested form may be a part): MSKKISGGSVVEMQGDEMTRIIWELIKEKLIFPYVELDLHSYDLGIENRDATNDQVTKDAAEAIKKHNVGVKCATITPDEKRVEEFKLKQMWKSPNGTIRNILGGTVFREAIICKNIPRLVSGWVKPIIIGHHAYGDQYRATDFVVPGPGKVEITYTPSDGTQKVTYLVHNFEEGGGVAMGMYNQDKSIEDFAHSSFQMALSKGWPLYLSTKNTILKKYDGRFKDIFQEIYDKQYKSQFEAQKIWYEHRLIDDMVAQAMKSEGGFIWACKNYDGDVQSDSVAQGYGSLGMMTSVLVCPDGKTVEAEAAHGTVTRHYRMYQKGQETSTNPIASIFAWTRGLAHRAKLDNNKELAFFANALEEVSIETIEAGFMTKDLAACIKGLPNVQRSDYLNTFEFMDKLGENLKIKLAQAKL
Method in brief: (§1)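 Differential scanning fluorimetry of recombinant enzyme, giving melting temperature shift with compound present. Mean of 3 independent experiments, each with 7 replicates.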

[2] = Cytotoxicity against human THP1 cells assessed as decrease in intracellular ATP levels up to 10 uM measured after 72 hrs by CellTiter-Glo assay; type: toxicity, cell-based; conditions: thp-1, 72 h
[3] = target: T1, Isocitrate dehydrogenase [NADP] cytoplasmic (Homo sapiens, UniProt O75874, R132H); test: Inhibition of human C-terminal His8-tagged IDH1-R132H mutant expressed in Escherichia coli Rosetta assessed as inhibition of ketoreductase activity by measuring NADPH consumption preincubated for 60 mins followed by addition of alpha-KG as substrate measured after 50 mins in presence of NADPH and Mg2+ by resazurin based diaphorase-coupled fluorescence assay
Method in brief: (§2)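 IDH1-R132H–Mg2+ ketoreductase assay reading NADPH consumption through a diaphorase-coupled fluorescence reaction. Buffer contained 0.01% Tween 20 against aggregation. Primary screen at 15 μM in duplicate, with positives set at ≥60% inhibition in both replicates. Retests were in 8-point dose.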
Target sequence in this assay (O75874 2-414 R132H limits assumed): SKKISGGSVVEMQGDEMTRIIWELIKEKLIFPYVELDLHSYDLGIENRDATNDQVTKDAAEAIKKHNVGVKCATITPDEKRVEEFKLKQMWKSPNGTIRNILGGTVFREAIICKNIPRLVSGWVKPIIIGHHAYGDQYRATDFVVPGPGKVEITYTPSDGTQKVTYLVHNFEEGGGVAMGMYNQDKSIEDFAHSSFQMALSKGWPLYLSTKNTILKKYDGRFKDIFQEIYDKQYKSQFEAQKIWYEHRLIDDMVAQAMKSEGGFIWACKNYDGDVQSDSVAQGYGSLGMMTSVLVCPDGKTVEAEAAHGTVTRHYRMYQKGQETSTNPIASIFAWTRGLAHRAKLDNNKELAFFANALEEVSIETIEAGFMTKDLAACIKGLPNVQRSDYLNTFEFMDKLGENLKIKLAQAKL

[4] = tested on: Isocitrate dehydrogenase [NADP] cytoplasmic (Homo sapiens), O75874 [R132H]; test: (§3) Inhibition of human C-terminal His8-tagged IDH1-R132H mutant expressed in Escherichia coli Rosetta assessed as inhibition of ketoreductase activity by measuring NADPH consumption preincubated for 10 mins followed by addition of NADPH and alpha-KG as substrate by fluorescence method
Method in brief: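 Purified IDH1-R132H incubated with α-KG and NADPH; direct kinetic read of falling NADPH fluorescence, run in dose. Enzyme concentration kept below that of the screening assays so inhibitor stays far above enzyme. IC50 values are geometric means of at least three independent experiments.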

[5] = tested on: Isocitrate dehydrogenase [NADP] cytoplasmic (Homo sapiens), O75874 [R132H]; test: Inhibition of human C-terminal His8-tagged IDH1-R132H mutant expressed in Escherichia coli Rosetta cells assessed as inhibition of ketoreductase activity measured as NADPH consumption preincubated for 60 mins followed by addition of NADPH and alpha-KG as substrate measured after 50 mins using Mg2+ …
[6] = target: Isocitrate dehydrogenase [NADP], mitochondrial (Homo sapiens) (UniProt P48735); test: Inhibition of human C-terminal FLAG-tagged IDH2-R140Q mutant (1 to 452 residues) expressed in baculovirus infeceted sf9 cells assessed as inhibition of ketoreductase activity preincubated for 10 mins followed by addition of NADPH and alpha-KG as substrate by fluorescence method
[7] = target: Isocitrate dehydrogenase [NADP] cytoplasmic (Homo sapiens, UniProt O75874, R132C); test: Inhibition of human C-terminal His8-tagged IDH1-R132C mutant expressed in Escherichia coli Rosetta assessed as inhibition of ketoreductase activity by measuring NADPH consumption preincubated for 10 mins followed by addition of NADPH and alpha-KG as substrate by fluorescence method
Isocitrate dehydrogenase [NADP] cytoplasmic (Homo sapiens, UniProt O75874, R132C), sequence (O75874 2-414 R132C limits assumed): as the sequence (O75874 2-414 R132H limits assumed) above, with H131C counted along it

[8] = tested on: Isocitrate dehydrogenase [NADP] cytoplasmic (Homo sapiens), O75874 [R132H]; test: (§4) Competitive inhibition of recombinant human C-terminal His8-tagged IDH1-R132H mutant expressed in Escherichia coli Rosetta cells assessed as inhibition of ketoreductase activity by measuring NADPH consumption preincubated for 10 mins followed by addition of NADPH and alpha-KG as substrate in presence of varying levels of Mg2+ concentration by fluorescence method
[9] = Cytotoxicity against human HA1EM cells assessed as decrease in intracellular ATP levels up to 10 uM measured after 72 hrs by CellTiter-Glo assay; type: toxicity, cell-based
Method in brief: (§5)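 IDH1-R132H-overexpressing HA1E-M cells treated for 72 h. After media harvest, viability assessed by morphology and ATP levels. Values are normalized to DMSO controls, mean ± SD of three independent experiments each run in triplicate.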

[10] = Cytotoxicity against human U937 cells assessed as decrease in intracellular ATP levels up to 10 uM measured after 72 hrs by CellTiter-Glo assay; type: toxicity, cell-based; conditions: u-937, 72 h
[11] = tested on: Isocitrate dehydrogenase [NADP] cytoplasmic (Homo sapiens), O75874 [R132H]; test: as §3, with “20” for “10”, “substrate in presence of Mg2+” for “substrate”, “spectrophotometric” for “fluorescence”
Method in brief: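 Orthogonal confirmation assay: IDH1-R132H ketoreductase activity with NADPH detected by absorbance. Positives retested in 8-point dose.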

[12] = target: T1, Isocitrate dehydrogenase [NADP] cytoplasmic; test: (§6) Inhibition of IDH1-R132H mutant (unknown origin) expressed in human HA1EM cells assessed as suppression of R-2HG secretion measured after 72 hrs by LC-MS/MS analysis; type: cell-based
Method in brief: (§7)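 HA1E-M cells (HEK-293 derivative) engineered to overexpress IDH1-R132H and release R-2HG into growth media. Compound treatment for 72 h, then R-2HG in conditioned media measured by LC-MS. Values normalized to DMSO-treated controls; EC50 from three independent experiments, each run in triplicate.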
Target sequence in this assay (O75874 whole entry R132H): as the sequence (O75874 whole entry R132H, the tested form may be a part) above

[13] = tested on: Isocitrate dehydrogenase [NADP] cytoplasmic (Homo sapiens), O75874 [R132H]; test: as §6; type: cell-based; method in brief: as §7
[14] = Half life in mouse liver microsomes at 1 uM by LC-MS/MS analysis; type: ADME
[15] = Protein binding in mouse plasma at 5 uM measured after 5 hrs by rapid equilibrium dialysis method; type: ADME, cell-free; conditions: read-out: PPB (converted)
[16] = tested on: Isocitrate dehydrogenase [NADP] cytoplasmic (Homo sapiens), O75874 [R132H]; test: Inhibition of human C-terminal His8-tagged IDH1-R132H mutant expressed in Escherichia coli Rosetta cells assessed as inhibition of ketoreductase activity measured as NADPH consumption preincubated for 60 mins followed by addition of NADPH and alpha-KG as substrate measured after 50 mins using Mg2+ as cofactor in presence of tween-20 detergent by resazurin/diaphorase-coupled fluorescence analysis; method in brief: as §2
[17] = Thermodynamic solubility of the compound in PBS at 100 uM and pH 7.4 measured after 18 hrs by UPLC-MS analysis; type: physicochemical; conditions: read-out: Therm_solubility
[18] = Octanol-phosphate buffer partition coefficient, log D of compound at pH 7.4 at 67 uM; type: physicochemical
[19] = Cytotoxicity against human THP1 cells assessed as decrease in intracellular ATP levels at >10 uM measured after 72 hrs by CellTiter-Glo assay; type: toxicity, cell-based; conditions: thp-1, 72 h
[20] = Cytotoxicity against human U937 cells assessed as decrease in intracellular ATP levels at >10 uM measured after 72 hrs by CellTiter-Glo assay; type: toxicity, cell-based; conditions: u-937, 72 h
[21] = Protein binding in human plasma at 5 uM measured after 5 hrs by rapid equilibrium dialysis method; type: ADME, cell-free; conditions: read-out: PPB (converted)
[22] = tested on: Isocitrate dehydrogenase [NADP] cytoplasmic (Homo sapiens), O75874 [R132C]; test: Inhibition of human C-terminal His8-tagged IDH1-R132C mutant expressed in Escherichia coli Rosetta cells assessed as change in melting temperature at 5 uM measured over 20 mins using SYPRO orange dye by DSF analysis; method in brief: as §1
Isocitrate dehydrogenase [NADP] cytoplasmic (Homo sapiens), O75874 [R132C], sequence (O75874 whole entry R132C): as the sequence (O75874 whole entry R132H, the tested form may be a part) above, with H132C counted along it

[23] = target: Isocitrate dehydrogenase [NADP] cytoplasmic (Homo sapiens, UniProt O75874); test: Inhibition of wild type human C-terminal His8-tagged IDH1 expressed in Escherichia coli Rosetta cells assessed as reduction in isocitrate to alpha-KG conversion preincubated for 15 mins followed by substrate addition in presence of NADP+ by resazurin based diaphorase-coupled fluorescence assay
Isocitrate dehydrogenase [NADP] cytoplasmic (Homo sapiens, UniProt O75874), sequence (O75874 whole entry): as the sequence (O75874 whole entry R132H, the tested form may be a part) above, with H132R counted along it
Method in brief: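 Wild-type IDH1 activity read as NADPH production from NADP+ and isocitrate, through a diaphorase-coupled fluorescence reaction analogous to the primary screen.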

[24] = tested on: Isocitrate dehydrogenase [NADP] cytoplasmic (Homo sapiens), O75874 [R132H]; test: as §4, with “and varying levels of” for “and”, “constant” for “varying levels of”
[25] = Cytotoxicity against human HA1EM cells assessed as decrease in intracellular ATP levels at >10 uM measured after 72 hrs by CellTiter-Glo assay; type: toxicity, cell-based; method in brief: as §5
[26] = Half life in human liver microsomes at 1 uM by LC-MS/MS analysis; type: ADME

Compound: C[C@@H]1CN([C@@H](C)CO)S(=O)(=O)c2ccc(C#Cc3cccc(F)c3)cc2O[C@H]1CN(C)C(=O)NC1CCCCC1
- ΔTm [1]: 3.7 °C
- Activity [2]: Non-Toxic
- IC50 [3]: 50 to 57 nM
- inhibition [4]: Active
- inhibition [5]: Active
- IC50 [6]: > 20000 nM
- IC50 [7]: 2500 nM
- inhibition [8]: Active
- Activity [9]: Non-Toxic
- Activity [10]: Non-Toxic
- inhibition [11]: Active
- EC50 [12]: 300 nM
- inhibition [13]: Dose-dependent effect
- half-life at 1 µM [14]: 42 s
- fraction unbound at 5 h, 5 µM [15]: 0.037
- inhibition [16]: Active
- solubility thermodynamic at 18 h, 100 µM [17]: 5 µM (≈ 2.86 µg/mL)
- logD at 67 µM [18]: 5.19
- Activity [19]: Toxic
- Activity [20]: Toxic
- fraction unbound at 5 h, 5 µM [21]: 0.005
- ΔTm [22]: 1.4 °C
- IC50 [23]: > 20000 nM
- inhibition [24]: Active
- Activity [25]: Toxic
- half-life at 1 µM [26]: 42 s
